Source: ChEMBL document CHEMBL1131013, “Synthesis and evaluation of analogues of the partial agonist 6-(propyloxy)-4-(methoxymethyl)-beta-carboline-3-carboxylic acid ethyl ester (6-PBC) and the full agonist 6-(benzyloxy)-4-(methoxymethyl)-beta-carboline-3-carboxylic acid ethyl ester (Zk 93423) at wild type and recombinant GABAA receptors” (J Med Chem, 1998)

Key:
[1] = molecular target: T1, GABA-A receptor; alpha-5/beta-3/gamma-2 (Homo sapiens, UniProt P18507+P28472+P31644); assay: Binding affinity measured using LtK- cell membranes expressing Gamma-aminobutyric acid A receptor alpha-5-beta-3-gamma-2
T1 sequence (P18507 whole entry): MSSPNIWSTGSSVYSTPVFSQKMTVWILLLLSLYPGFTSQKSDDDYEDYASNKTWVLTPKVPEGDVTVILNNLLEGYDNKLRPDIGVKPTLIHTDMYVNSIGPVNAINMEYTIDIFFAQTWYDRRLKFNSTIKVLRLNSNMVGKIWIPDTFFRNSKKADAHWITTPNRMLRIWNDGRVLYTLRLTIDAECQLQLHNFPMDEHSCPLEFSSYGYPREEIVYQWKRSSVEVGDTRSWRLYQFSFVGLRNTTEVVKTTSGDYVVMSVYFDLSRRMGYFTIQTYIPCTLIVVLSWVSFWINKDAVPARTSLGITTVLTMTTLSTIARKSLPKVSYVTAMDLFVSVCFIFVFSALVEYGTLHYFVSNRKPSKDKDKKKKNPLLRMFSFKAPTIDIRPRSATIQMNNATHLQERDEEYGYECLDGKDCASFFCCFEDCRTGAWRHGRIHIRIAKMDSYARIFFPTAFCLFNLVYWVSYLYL
T1 sequence (P28472 whole entry): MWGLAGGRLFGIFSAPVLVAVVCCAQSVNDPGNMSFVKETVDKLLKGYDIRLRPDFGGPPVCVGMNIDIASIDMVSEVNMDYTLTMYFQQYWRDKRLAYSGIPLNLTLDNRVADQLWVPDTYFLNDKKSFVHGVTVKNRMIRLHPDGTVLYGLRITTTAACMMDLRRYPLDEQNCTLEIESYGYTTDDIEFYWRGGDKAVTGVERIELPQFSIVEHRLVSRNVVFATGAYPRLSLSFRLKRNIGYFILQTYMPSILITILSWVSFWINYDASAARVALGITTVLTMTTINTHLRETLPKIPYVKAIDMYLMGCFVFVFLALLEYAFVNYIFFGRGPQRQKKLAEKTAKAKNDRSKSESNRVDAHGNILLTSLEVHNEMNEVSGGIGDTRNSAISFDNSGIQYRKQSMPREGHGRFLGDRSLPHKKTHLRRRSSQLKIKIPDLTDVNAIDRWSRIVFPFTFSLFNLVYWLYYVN
T1 sequence (P31644 whole entry): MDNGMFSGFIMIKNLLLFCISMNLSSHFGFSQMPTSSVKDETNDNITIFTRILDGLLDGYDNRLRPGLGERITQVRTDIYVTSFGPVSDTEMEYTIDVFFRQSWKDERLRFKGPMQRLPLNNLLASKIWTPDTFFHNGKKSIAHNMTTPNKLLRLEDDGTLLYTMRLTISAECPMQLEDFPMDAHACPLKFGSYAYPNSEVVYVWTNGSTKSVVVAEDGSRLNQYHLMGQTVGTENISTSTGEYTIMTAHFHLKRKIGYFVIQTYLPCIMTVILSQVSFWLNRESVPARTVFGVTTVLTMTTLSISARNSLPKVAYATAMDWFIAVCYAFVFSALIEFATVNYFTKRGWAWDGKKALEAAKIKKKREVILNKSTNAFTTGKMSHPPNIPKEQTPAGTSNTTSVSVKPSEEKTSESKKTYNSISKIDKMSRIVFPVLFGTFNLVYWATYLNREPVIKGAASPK

[2] = molecular target: GABA-A receptor; alpha-6/beta-3/gamma-2 (Homo sapiens, UniProt P18507+P28472+Q16445); assay: Binding affinity measured using LtK- cell membranes expressing Gamma-aminobutyric acid A receptor alpha-6-beta-3-gamma-2
Chain of GABA-A receptor; alpha-6/beta-3/gamma-2 (Q16445 whole entry, one chain of several): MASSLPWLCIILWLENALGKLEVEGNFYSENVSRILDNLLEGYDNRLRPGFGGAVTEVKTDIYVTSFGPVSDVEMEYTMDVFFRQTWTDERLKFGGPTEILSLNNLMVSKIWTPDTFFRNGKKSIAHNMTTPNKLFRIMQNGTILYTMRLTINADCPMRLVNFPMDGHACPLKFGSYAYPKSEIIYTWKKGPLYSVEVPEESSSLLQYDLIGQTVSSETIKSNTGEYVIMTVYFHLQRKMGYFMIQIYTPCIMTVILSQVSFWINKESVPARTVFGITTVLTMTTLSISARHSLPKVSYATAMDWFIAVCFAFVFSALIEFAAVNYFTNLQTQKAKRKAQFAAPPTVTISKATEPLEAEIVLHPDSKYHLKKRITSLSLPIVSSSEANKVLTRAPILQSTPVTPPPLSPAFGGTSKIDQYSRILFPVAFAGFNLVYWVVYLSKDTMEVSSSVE
Method in brief: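 Ltk- cells expressing human α6β3γ2, scraped into PBS and resuspended in 10 mM KH2PO4/100 mM KCl pH 7.4. 1 h at 4 °C to equilibrium, filtration, scintillation counting.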

[3] = molecular target: T2, GABA-A receptor; alpha-1/beta-3/gamma-2 (Homo sapiens, UniProt P14867+P18507+P28472); assay: Binding affinity measured using LtK- cell membranes expressing GABA alpha-1-beta-3-gamma-2 receptor
T2 sequence (P14867 whole entry): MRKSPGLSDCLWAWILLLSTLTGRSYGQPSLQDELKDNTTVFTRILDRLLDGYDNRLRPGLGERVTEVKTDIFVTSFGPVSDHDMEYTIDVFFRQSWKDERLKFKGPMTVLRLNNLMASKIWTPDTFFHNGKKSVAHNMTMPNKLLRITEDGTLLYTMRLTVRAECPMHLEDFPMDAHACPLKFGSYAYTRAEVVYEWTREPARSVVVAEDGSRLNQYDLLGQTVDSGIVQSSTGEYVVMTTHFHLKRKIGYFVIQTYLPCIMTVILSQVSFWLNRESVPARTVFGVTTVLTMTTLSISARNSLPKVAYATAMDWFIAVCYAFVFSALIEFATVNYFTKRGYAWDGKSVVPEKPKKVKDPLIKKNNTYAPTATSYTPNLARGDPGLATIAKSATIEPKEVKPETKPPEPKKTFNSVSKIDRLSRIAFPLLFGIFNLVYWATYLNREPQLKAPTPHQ
T2 sequence (P18507 whole entry): T1 sequence (P18507 whole entry)
T2 sequence (P28472 whole entry): T1 sequence (P28472 whole entry)

[4] = molecular target: T3, GABA-A receptor; alpha-2/beta-3/gamma-2 (Homo sapiens, UniProt P18507+P28472+P47869); assay: Binding affinity measured using LtK- cell membranes expressing GABA alpha-2-beta-3-gamma-2 receptor
T3 sequence (P18507 whole entry): T1 sequence (P18507 whole entry)
T3 sequence (P28472 whole entry): T1 sequence (P28472 whole entry)
T3 sequence (P47869 whole entry): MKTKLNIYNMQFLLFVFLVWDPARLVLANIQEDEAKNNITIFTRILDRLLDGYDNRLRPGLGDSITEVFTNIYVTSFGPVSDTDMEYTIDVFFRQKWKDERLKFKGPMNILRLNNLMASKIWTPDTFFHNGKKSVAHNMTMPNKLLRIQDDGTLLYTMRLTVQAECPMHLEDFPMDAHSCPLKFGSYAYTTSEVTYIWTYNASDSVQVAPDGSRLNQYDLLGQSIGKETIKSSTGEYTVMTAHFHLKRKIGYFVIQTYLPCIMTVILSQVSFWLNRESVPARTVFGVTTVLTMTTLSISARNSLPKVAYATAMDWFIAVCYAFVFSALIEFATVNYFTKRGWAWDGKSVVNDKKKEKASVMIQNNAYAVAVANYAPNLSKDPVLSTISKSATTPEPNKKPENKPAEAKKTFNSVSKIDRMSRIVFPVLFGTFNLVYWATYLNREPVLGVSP

[5] = molecular target: T4, GABA-A receptor; alpha-3/beta-3/gamma-2 (Homo sapiens, UniProt P18507+P28472+P34903); assay: Binding affinity measured using LtK- cell membranes expressing GABA alpha-3-beta-3-gamma-2 receptor
T4 sequence (P18507 whole entry): T1 sequence (P18507 whole entry)
T4 sequence (P28472 whole entry): T1 sequence (P28472 whole entry)
T4 sequence (P34903 whole entry): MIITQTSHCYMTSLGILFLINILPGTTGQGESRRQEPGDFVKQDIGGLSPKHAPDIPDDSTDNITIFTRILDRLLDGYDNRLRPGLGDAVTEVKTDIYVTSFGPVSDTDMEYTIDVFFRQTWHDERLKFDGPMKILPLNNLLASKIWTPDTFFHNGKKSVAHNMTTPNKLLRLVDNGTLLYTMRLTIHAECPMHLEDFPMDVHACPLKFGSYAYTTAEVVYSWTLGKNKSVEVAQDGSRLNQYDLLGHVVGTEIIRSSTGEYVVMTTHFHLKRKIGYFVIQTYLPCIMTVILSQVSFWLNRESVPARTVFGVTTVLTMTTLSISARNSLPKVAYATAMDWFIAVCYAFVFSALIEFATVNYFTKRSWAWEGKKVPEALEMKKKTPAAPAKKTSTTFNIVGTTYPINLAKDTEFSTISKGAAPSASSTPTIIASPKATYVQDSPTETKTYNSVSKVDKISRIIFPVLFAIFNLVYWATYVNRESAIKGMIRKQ

[6] = molecular target: GABA-A receptor; anion channel; assay: Displacement of [3H]flunitrazepam from GABA-A Benzodiazepine receptor of rat brain cortical membranes; format: cell membranes, Membrane
Method in brief: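 Rat cerebral cortex homogenized in 50 mM Tris-citrate, pH 7.4, and washed by centrifugation (20000g). […] Nonspecific binding with 10 μM Ro15-1788. Ended by vacuum filtration. IC50 estimated from at least six inhibitor concentrations; mean ± SEM of at least three determinations.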

[7] = molecular target: T3, GABA-A receptor; alpha-2/beta-3/gamma-2; assay: Binding affinity for GABA-A alpha-2-beta-3-gamma-2 receptor expressed in L(tk-) cells; format: cell-based
Method in brief: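 Competition binding on Ltk- cells expressing human α2β3γ2 GABAA receptors. Cells were scraped into PBS, centrifuged at 3000g and resuspended in phosphate buffer (10 mM KH2PO4, 100 mM KCl, pH 7.4 at 4 °C). Radioligand was [3H]Ro15-1788 at 1–2 nM, with test compound at 10^-9–10^-5 M. Nonspecific binding was defined by 10^-5 M diazepam. Incubation ran 1 h at 4 °C to equilibrium, followed by filtration and scintillation counting.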

[8] = molecular target: T1, GABA-A receptor; alpha-5/beta-3/gamma-2; assay: Binding affinity for GABA-A alpha-5-beta-3-gamma-2 receptor expressed in L (tk-) cells; format: cell-based
Method in brief: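 Competition binding against [3H]Ro15-1788 (1-2 nM final) on human GABAA receptors expressed in Ltk- cells, scraped into PBS and resuspended in 10 mM KH2PO4/100 mM KCl pH 7.4. Incubated to equilibrium 1 h at 4 °C, filtered, scintillation counted.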

SMILES	Ki [1] [nM]	Ki [2] [nM]	Ki [3] [nM]	Ki [4] [nM]	Ki [5] [nM]	IC50 [6] [nM]	Ki [7] [nM]	Ki [8] [nM]
CCCOc1ccc2[nH]c3cnc(OCCC)c(COC)c3c2c1	332	> 10000	24.6	214	270	43.2	–	–
COCc1c(N=C=S)[nH]cc2nc3ccc(OCc4ccccc4)cc3c1-2	159	> 10000	25	82.6	58.8	40	–	–
CCOc1cc2c(cn1)[nH]c1ccccc12	868	> 1000	6.43	–	–	–	25.1	–
CCCCCCCCOc1ccc2[nH]c3cnc(C(=O)OCC)c(COC)c3c2c1	> 3000	> 3000	> 1000	> 3000	> 3000	330	–	–
CCOC(=O)c1[nH]cc2nc3ccc(OCc4cccc5ccccc45)cc3c-2c1CC	270	> 10000	183	291	300	13.9	–	–
CCOC(=O)c1[nH]cc2nc3ccc(OC)cc3c-2c1COC	4	> 10000	0.14	1.19	1.72	1	–	–
CCCCCCCCOc1ccc2[nH]c3cnc(C(=O)OCC)c(CC)c3c2c1	–	> 30000	–	29700	35000	> 1000	–	12700
CCCOc1ccc2[nH]c3cnc(C(=O)OCC)c(COC)c3c2c1	2.4	1340	0.49	1.21	2.2	8.1	–	–
